From PubChem BioAssay
bovine MsrA act – bovine MsrA enzyme activators, primary screen, biochemical, absorbance, HTS; purified bovine MsrA, absorbance read-out; activation, % at 10.6 µM; hit rate 0.3% among 360,000; AID 602163, 2012; in the data active = activation above about 7.5%;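 note: 0% = vehicle and 100% = reference activator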
proCasp7 act – procaspase-7 activators, primary screen, counter-screen for procaspase-3 activator project, biochemical, absorbance, HTS, human; Caspase-7 (Homo sapiens), P55210; recombinant procaspase-7, Ac-DEVD-pNA absorbance 405 nm; D23A/D198A/D206A triple mutant, cannot self-cleave; scale: DMSO 0, 5 µM enzyme 100; activation, % at 8.5 µM; hit rate 0.093% among 330,000; AID 463210, 2010;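 active = percent activation above the screen-wide mean plus 3 SD, cut at about 25% in these data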
Target sequence (P55210 whole entry D23A/D198A/D206A): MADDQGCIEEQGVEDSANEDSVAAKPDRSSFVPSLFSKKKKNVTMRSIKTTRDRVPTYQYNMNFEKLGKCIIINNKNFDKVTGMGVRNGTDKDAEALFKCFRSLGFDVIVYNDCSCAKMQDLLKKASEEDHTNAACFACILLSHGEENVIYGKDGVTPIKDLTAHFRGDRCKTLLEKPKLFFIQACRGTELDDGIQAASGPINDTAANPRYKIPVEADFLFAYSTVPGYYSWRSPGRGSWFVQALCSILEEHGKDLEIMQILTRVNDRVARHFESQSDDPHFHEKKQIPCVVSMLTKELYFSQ
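Material: Procaspase-7 triple mutant (PC-7 D3A) | Quantity: 2 µM procaspase-7 mutant as dispensed | Reagent: DEVD-pNA substrate | Times: 1 h preincubation, 2 h reaction | Technique: 405 nm absorbance of p-nitroaniline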
proCasp3 act – activators of human procaspase-3 D3A mutant, primary screen, biochemical, absorbance, PC-3 D3A mutant, single concentration. recombinant procaspase-3 D3A, Ac-DEVD-pNA absorbance 405 nm. hit rate 0.11% among 330,000. activation, % at 8.5 µM. Caspase-3 (Homo sapiens), P42574;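 active = activation above the mean of all tested compounds plus 3 SD, cut at about 21% in these data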;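 note: 0% = DMSO alone and 100% = DMSO wells spiked with extra 5 µM PC-3 D3A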
Target sequence (P42574 whole entry D9A/D28A/D175A): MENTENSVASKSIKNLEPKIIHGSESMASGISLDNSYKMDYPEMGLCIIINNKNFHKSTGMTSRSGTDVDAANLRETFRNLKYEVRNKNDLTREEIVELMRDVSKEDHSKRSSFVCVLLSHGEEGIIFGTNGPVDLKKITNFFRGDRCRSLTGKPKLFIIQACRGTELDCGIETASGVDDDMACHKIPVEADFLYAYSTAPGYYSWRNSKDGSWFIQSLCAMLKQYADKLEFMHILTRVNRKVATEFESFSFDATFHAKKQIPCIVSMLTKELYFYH
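Technique: 405 nm absorbance of p-nitroaniline, reads at 0 and 120 min; Test system: Procaspase-3 D3A mutant; Incubation: 1 h enzyme-compound preincubation, then 2 h substrate reaction, 25 °C; Repeats: singlicate, each compound tested once; Benchmarks: low control DMSO wells, high control DMSO plus 5 µM PC-3 D3A.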
MsrA inhibitor – bovine MsrA enzyme inhibitors, primary screen, biochemical, absorbance, HTS | Methionine sulfoxide reductase A (Bos taurus) | purified bovine MsrA, absorbance read-out | inhibition, % at 15.5 µM | hit rate 0.75% among 360,000 | AID 651718, 2012;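 note: 0% = vehicle wells with enzyme and 100% = reference inhibitor wells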
MsrA conf – bovine MsrA inhibitors, retest, confirmation, biochemical, absorbance, HTS; shares compounds with MsrA inhibitor; purified bovine MsrA, absorbance read-out; hit rate 41% among 2,300; inhibition, % at 15.5 µM; AID 651822, 2012;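 note: coupled to thioredoxin reductase with NADPH and selenocystamine and DMSO as substrate; 0% = vehicle only and 100% = full effect of reference inhibitor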
The depositor's hits bear a star; . = not tested or not shown. Rows were chosen to be rich in hits. Some 1.2% of all compounds tested hit in one or more screens of this group. Cut-off read from the data, not from the text of the source, unless noted: active = inhibition above about 4.5%; inactive = the rest.

SMILES	bovine MsrA act	proCasp7 act	proCasp3 act	MsrA inhibitor	MsrA conf
O=C(O)c1ccc(N=NN2CCCC2)cc1	-6	0	7	5.1*	3
COC(=O)Cn1c2ccccc2c2nc3ccccc3nc21	-4	.	.	6.7*	5.3*
Cc1nonc1C(=O)N/N=C/c1ccc(O)c(O)c1	-3	-3	-2	4	.
COC(=O)C1=C(C)N(C)C(=NCc2ccc3c(c2)OCO3)NC1c1ccc(Cl)cc1 (stereo not given)	.	.	.	-1	.
NS(=O)(=O)c1ccc(N/N=C/c2ccc(C(=O)O)cc2)c([N+](=O)[O-])c1	-6	-14	4	5.1*	4.9*
O=C(Nc1nc2cc3c(cc2s1)OCO3)C1=COCCO1	-5	-4	-4	5.2*	2
CC1(C)CC(=O)C=C(Nc2ccc(S(N)(=O)=O)cc2)C1	-7	7	5	4.9*	3
CN(C(=O)[C@@H](Cc1ccccc1)NC(=O)[C@H]1O[C@@H](n2ccc(=O)[nH]c2=O)[C@H](O)[C@@H]1O)C1CCCCC1	.	.	.	1	.
CCCCc1nc(SCC(=O)N2CCCC2)c2c(=O)n(C)c(=O)n(C)c2n1	-9	1	2	7.5*	6.9*
O=C(/C=C/c1ccco1)Nc1cccc(S(=O)(=O)N2CCOCC2)c1	-6	9	-4	2	.
COc1cc(/C=N/n2cnnc2-n2nc(C)cc2C)cc([N+](=O)[O-])c1O	-5	-4	-9	5.2*	4
COc1ccc(NC(=O)/C(=C/c2ccc3c(c2)OCO3)NC(C)=O)cc1	-3	2	-6	5.0*	3
O=C(N/N=C/c1ccc(N2CCOCC2)cc1)c1ccncc1	-3	14	7	5.0*	5.0*
O=C(C1=C(O)C(=O)N(CCCn2ccnc2)C1c1cccc(Br)c1)c1ccco1 (stereo not given)	-6	-34	-24	13*	7.8*
c1ccc(-c2nnsc2Sc2ccccn2)cc1	3	-8	7	5.8*	4
O=C(NCCCN1CCOCC1)c1cc2c(=O)[nH]c3ccccc3c2s1	-3	12	2	5.3*	4
Cc1c(Cl)cnc(NC(=O)COC(=O)c2ccc([N+](=O)[O-])s2)c1Cl	0	-16	-12	1	.
O=c1[nH]ncc(N/N=C\c2ccc(O)cc2O)c1Cl	-4	9	2	6.5*	6.2*
Cc1ccc(C(=O)N=c2sccn2C)cc1S(=O)(=O)N1CCOCC1	-3	4	1	6.0*	3
CCc1c(C)nc2ncnn2c1Nc1ccc(C(C)=O)cc1	-4	5	-4	5.3*	4
COc1ccc(-c2cc(C(F)(F)F)nc(SCCC(=O)N3CCN(C)CC3)n2)cc1	-8	.	.	0	.
COc1ccc(/C=N/NC(=O)c2cc3c(OC)ccc(OC)c3[nH]2)cc1O	-5	8	4	6.6*	5.8*
CN(C)c1ccc(/C=N/NC(=O)c2cccc(N3CCCC3=O)c2)cc1	-5	12	5	7.2*	7.0*
COc1cc2c(c(OC)c1OC)C1(CCCCC1)CC2NCC=C(C)C (stereo not given)	.	.	.	0	.
Cc1noc(C)c1S(=O)(=O)N(C)C[C@@H]1OCc2cnnn2CCCC(=O)N([C@@H](C)CO)C[C@@H]1C	.	.	.	0	.
SMILES	bovine MsrA act	proCasp7 act	proCasp3 act	MsrA inhibitor	MsrA conf
Nc1[nH]c(C(=O)c2ccccc2)c(-c2ccccc2)c1C(=O)NCCc1c[nH]c2ccccc12	.	.	.	-1	.
O=C(OCC(=O)N1CCN(C(=O)c2ccco2)CC1)c1ccccc1NCCO	-2	-3	-3	4.7*	1
CC(=O)O[C@@H]1C=C[C@@H](C#Cc2ccc(C(C)(C)C)cc2)O[C@@H]1COC(=O)Nc1ccccc1	.	.	.	1	.
Cn1c(=O)n(C)c2cc(/C=C3/SC(=O)N(CC(=O)N4CCOCC4)C3=O)ccc21	-4	-7	-3	4.8*	5
COc1ccc(C(=O)N/C(=C/c2cccs2)C(=O)NC(C)(C)C)cc1OC	-4	10	4	2	.
C/C(Cl)=C\CSc1nnc2n(N)c(=O)c3ccccc3n12	-2	0	-2	0	.
O=[N+]([O-])c1ccccc1/C=N/n1c(-c2cccnc2)n[nH]c1=S	-11	-7	4	1	.
O=C(N/N=C/c1ccc(N2CCOCC2)s1)c1ccc(NS(=O)(=O)c2cccs2)cc1	3	-6	-7	4.7*	4
C=CCN1CC(COCc2ccccc2)OCCS1(=O)=O (stereo not given)	.	.	.	-1	.
O=[N+]([O-])c1cnc(Nc2ccc(Cl)cn2)c([N+](=O)[O-])c1	2	1	-10	6.1*	8.0*
CCN(CC)c1ccc(/C=N/NC(=O)CNC(=O)C2COc3ccccc3O2)c(O)c1 (stereo not given)	-10	-14	-13	5.2*	3
COc1ccc(C(=O)N/C(=C\c2cn(C)c3ccccc23)C(=O)N2CCOCC2)cc1OC	-4	-1	2	4.8*	2
Cc1ccccc1S(=O)(=O)N1CCCc2nc(C)c(C)cc21	.	.	.	1	.
O=C(Nc1nc2cc3c(cc2s1)OCCO3)c1ccco1	-11	-2	3	4.7*	4.7*
COC(=O)C1=C(C)N(C)C(=NCc2ccc3c(c2)OCO3)NC1c1cccc(C(F)(F)F)c1 (stereo not given)	.	.	.	0	.
COc1ccc(-c2ccc3c(n2)CCCN3S(=O)(=O)c2ccc(C#N)cc2)cc1	.	.	.	0	.
Nc1nc2nccc(-c3ccco3)n2n1	-5	-8	-6	6.1*	3
c1cnn(-c2cncc(-n3cccn3)n2)c1	-4	5	4	14*	10*
O=C(N/N=C/C(Cl)=C/c1ccccc1)c1cnccn1	-6	5	-5	9.6*	4
CCOC(=O)Cc1nnc(NC(=O)CSc2nnc3c4ccccc4n(C(C)C)c3n2)s1	-7	-3	-6	1	.
COC(=O)[C@]12C[C@H](CC(=O)NCc3cccc4ccccc34)C(=O)N(Cc3ccccc3)C1=C[C@H](C(C)C)O[C@@H]2C1CC1	.	.	.	1	.
COc1cccc2cc3c(=O)oc4ccccc4c3nc12	-4	25	-8	19*	13*
O=C1C(Cl)=C(NCCCN2CCOCC2)C(=O)N1CCc1ccccc1	0	-6	-2	27*	25*
COc1ccc(C(=O)N(CN2CCCC2=O)c2nccs2)cc1OC	-15	1	-5	7.5*	5.1*
O=C(CCN1C(=O)S/C(=C\c2ccccc2)C1=O)Nc1ccc(O)cc1C(=O)O	-4	7	7	4.8*	4
